Experiments:
[1] = target: Serotonin 1 receptors; 5-HT1B & 5-HT1D (Homo sapiens) (UniProt P28222+P28221); experiment: Selectivity towards 5-HT1D and to that of 5-HT1B in CHO cells; assay type: cell-based
In short: (§1)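 Radioligand binding to human 5-HT1D and 5-HT1B receptors stably expressed in CHO cells. Radioligand was used at approximately its KD for each receptor. IC50 values are the logarithmic mean of 2–5 independent determinations, each run in duplicate. Maximum variance from the mean of log(IC50) was 4%. Selectivity is IC50(1B)/IC50(1D).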

[2] = target: T1, 5-hydroxytryptamine receptor 1B (Homo sapiens, UniProt P28222); experiment: Displacement of specific [3H]5-HT binding to cloned human 5-hydroxytryptamine 1B receptor expressed in CHO cells; assay type: cell-based; in short: as §1
T1 sequence (P28222 whole entry): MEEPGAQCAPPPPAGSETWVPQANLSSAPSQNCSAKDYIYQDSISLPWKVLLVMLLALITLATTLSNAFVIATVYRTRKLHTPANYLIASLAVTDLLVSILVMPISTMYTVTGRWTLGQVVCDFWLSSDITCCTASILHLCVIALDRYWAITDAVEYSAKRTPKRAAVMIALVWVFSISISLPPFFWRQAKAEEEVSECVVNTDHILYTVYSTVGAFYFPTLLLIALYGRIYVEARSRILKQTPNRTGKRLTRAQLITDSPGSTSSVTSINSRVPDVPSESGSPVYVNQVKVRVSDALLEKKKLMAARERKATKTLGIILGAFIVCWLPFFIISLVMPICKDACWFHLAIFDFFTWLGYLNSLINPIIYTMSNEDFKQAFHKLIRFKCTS

[3] = target: T2, 5-hydroxytryptamine receptor 1D (Homo sapiens, UniProt P28221); experiment: Displacement of specific [3H]5-HT binding to cloned human 5-hydroxytryptamine 1D receptor expressed in CHO cells; assay type: cell-based; in short: as §1
T2 sequence (P28221 whole entry): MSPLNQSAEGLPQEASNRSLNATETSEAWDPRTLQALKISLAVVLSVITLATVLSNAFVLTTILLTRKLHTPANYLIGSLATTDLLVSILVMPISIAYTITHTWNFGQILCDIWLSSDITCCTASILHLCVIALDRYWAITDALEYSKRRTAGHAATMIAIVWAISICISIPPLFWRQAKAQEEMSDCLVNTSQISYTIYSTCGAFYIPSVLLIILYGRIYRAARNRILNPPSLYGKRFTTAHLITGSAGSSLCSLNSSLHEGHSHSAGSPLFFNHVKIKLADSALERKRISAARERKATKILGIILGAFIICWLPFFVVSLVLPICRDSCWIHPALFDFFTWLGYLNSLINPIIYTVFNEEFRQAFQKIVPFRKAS

Rattus norvegicus [4] = experiment: Oral absorption study in rat plasma obtained from cardiac blood samples after 2 hours of administration of 3 mg/kg orally; assay type: functional, organism-based; design: dose 3 mg/kg
In short: (§2)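 Male Sprague–Dawley rats, fasted overnight and with no surgery, received 3 mg/kg orally as a 0.6 mg/mL solution in PEG 400:5 mM HCl (25:75 v/v). Terminal blood was taken from the heart and hepatic portal vein under isoflurane at 0.5 and 2 h, three rats per time point. Plasma drug was measured by electrospray mass spectrometry. Values are mean ± SEM.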

Rattus norvegicus [5] = experiment: Oral absorption study in rat plasma obtained from cardiac blood samples after 0.5 hours of administration of 3 mg/kg orally; assay type: functional, organism-based; design: dose 3 mg/kg; in short: as §2
Rattus norvegicus [6] = experiment: Oral absorption study in rat plasma obtained from hepatic portal vein after 2 hours of administration of 3 mg/kg orally; assay type: functional, organism-based; design: dose 3 mg/kg; in short: as §2
[7] = pKa value by potentiometric; assay type: physicochemical
In short: (§3)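 Potentiometric titration in MeOH–H2O cosolvent with ionic strength set by 0.15 M KCl. Three titrations at different water/cosolvent ratios gave psKa values. Aqueous pKa was obtained by Yasuda–Shedlovsky extrapolation to 100% water, plotting psKa + log[H2O] against 1/ε.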

[8] = target: T1, 5-hydroxytryptamine receptor 1B; experiment: Agonist-induced [35S]GTP-gamma-S, binding in CHO cells stably transfected with human 5-hydroxytryptamine 1B receptor; assay type: functional, cell-based
In short: (§4)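 [35S]GTPγS binding stimulated by agonist, measured in CHO cells stably transfected with the human 5-HT1D or 5-HT1B receptor. EC50 values are the logarithmic mean of 2–3 independent determinations. Maximum variance of individual log(EC50) values from the mean was 4%.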

Rattus norvegicus [9] = experiment: Oral absorption study in rat plasma obtained from hepatic portal vein after 0.5 hours of administration of 3 mg/kg orally; assay type: functional, organism-based; design: dose 3 mg/kg; in short: as §2
[10] = target: T1, 5-hydroxytryptamine receptor 1B; experiment: Efficacy was evaluated relative to human 5-HT1B receptor using [35S]GTP-gamma-S, as radioligand; assay type: functional
[11] = pKa value by potentiometric method; assay type: physicochemical; in short: as §3
[12] = target: T2, 5-hydroxytryptamine receptor 1D; experiment: Agonist-induced [35S]GTP-gamma-S, binding in CHO cells stably transfected with human 5-hydroxytryptamine 1D receptor; assay type: functional, cell-based; in short: as §4
[13] = target: T2, 5-hydroxytryptamine receptor 1D; experiment: Efficacy was evaluated relative to human 5-hydroxytryptamine 1D receptor using [35S]GTP-gamma-S, as radioligand; assay type: functional

Structure (SMILES) | Selectivity [1] | IC50 [2] [nM] | IC50 [3] [nM] | also measured
F[C@@H]1CN(CCCc2c[nH]c3ccc(-n4cnnc4)cc23)CC[C@@H]1NCc1ccccc1C(F)(F)F | 23 | 300 | 13 | 
c1ccc(CC2CCN(CCCc3c[nH]c4ccc(-n5cnnc5)cc34)CC2)cc1 | 63 | 19 | 0.3 | Plasma concentration (Rattus norvegicus [4]): < 2 ng/mL; Plasma concentration (Rattus norvegicus [5]): < 2 ng/mL; Plasma concentration (Rattus norvegicus [6]): 33 ng/mL; pKa [7]: 9.7; EC50 [8]: 120 nM; Plasma concentration (Rattus norvegicus [9]): 25 ng/mL; Efficacy [10]: 62%
CN(Cc1ccccc1C(F)(F)F)[C@H]1CCN(CCCc2c[nH]c3ccc(-n4cnnc4)cc23)C[C@@H]1F | 17 | 220 | 13 | pKa [11]: 6.9
Fc1cccc(CCN2CCN(CC(F)Cc3c[nH]c4ccc(-n5cnnc5)cc34)CC2)c1 (stereo in doubt; 28) [listing 1 of 2 here] | 196 |  |  | 
CN(Cc1ccccc1)[C@H]1CCN(CCCc2c[nH]c3ccc(-n4cnnc4)cc23)C[C@@H]1F | 6 | 13 | 2.1 | 
Fc1cccc(CC2(F)CCN(CCCc3c[nH]c4ccc(-n5cnnc5)cc34)CC2)c1 | 13 | 5.3 | 0.4 | 
FC1(CCc2ccccc2)CCN(CCCc2c[nH]c3ccc(-n4cnnc4)cc23)CC1 | 25 | 49 | 2 | 
FC(Cc1c[nH]c2ccc(-n3cnnc3)cc12)CN1CCC(OCc2ccccc2)CC1 (configuration not stated) | 100 | 3000 | 30 | 
FC1(Cc2ccccc2)CCN(CCCc2c[nH]c3ccc(-n4cnnc4)cc23)CC1 | 17 | 15 | 0.9 | Plasma concentration (Rattus norvegicus [4]): 35 ng/mL; Plasma concentration (Rattus norvegicus [5]): 52 ng/mL; Plasma concentration (Rattus norvegicus [6]): 273 ng/mL; EC50 [8]: 66 nM; Plasma concentration (Rattus norvegicus [9]): 570 ng/mL; EC50 [12]: 0.4 nM; Efficacy [10]: 67%; pKa [11]: 8.8
FC(Cc1c[nH]c2ccc(-n3cnnc3)cc12)CN1CCN(CCc2ccccc2)CC1 (configuration not stated) | 137 | 930 | 6.8 | 
CC(CN1CCN(CC(F)Cc2c[nH]c3ccc(-n4cnnc4)cc23)CC1)c1ccccc1F (configuration not stated) | 380 | 380 | 1 | 
Fc1ccccc1CC1(F)CCN(CCCc2c[nH]c3ccc(-n4cnnc4)cc23)CC1 |  | 3.1 | 0.1 | 
Fc1ccc(CCC2(F)CCN(CCCc3c[nH]c4ccc(-n5cnnc5)cc34)CC2)cc1 | 25 | 25 | 1 | 
Fc1ccccc1CCN1CCN(CC(F)Cc2c[nH]c3ccc(-n4cnnc4)cc23)CC1 (configuration not stated) | 111 | 520 | 4.7 | 
c1ccc(CN2CCN(CCCc3c[nH]c4ccc(-n5cnnc5)cc34)CC2)cc1 | 79 |  | 0.14 | Plasma concentration (Rattus norvegicus [5]): 42 ng/mL; pKa [7]: 8.2; Plasma concentration (Rattus norvegicus [9]): 168 ng/mL
CC(CN1CCN(CC(F)Cc2c[nH]c3ccc(-n4cnnc4)cc23)CC1)c1ccc(F)cc1 (configuration not stated) | 310 | 310 | 1 | EC50 [8]: 1700 nM; Efficacy [13]: 106%; EC50 [12]: 1.6 nM; Efficacy [10]: 79%
FC(F)(Cc1c[nH]c2ccc(-n3cnnc3)cc12)CN1CCC(Cc2ccccc2)CC1 | 17 | 1300 | 78 | pKa [11]: 6.7
Fc1cccc(CCN2CCN(CC(F)Cc3c[nH]c4ccc(-n5cnnc5)cc34)CC2)c1 (stereo in doubt; 28) [listing 2 of 2 here] |  | 1000 | 5.1 | 
Fc1ccccc1CCC1(F)CCN(CCCc2c[nH]c3ccc(-n4cnnc4)cc23)CC1 | 20 | 16 | 0.8 | 

Structure (SMILES) | Selectivity [1] | IC50 [2] [nM] | IC50 [3] [nM] | also measured
CN(Cc1ccccc1)C1CCN(CC(F)Cc2c[nH]c3ccc(-n4cnnc4)cc23)CC1 (configuration not stated) | 22 | 1200 |  | Plasma concentration (Rattus norvegicus [4]): 10 ng/mL; Plasma concentration (Rattus norvegicus [5]): 2 ng/mL; Plasma concentration (Rattus norvegicus [6]): 217 ng/mL; EC50 [8]: 10300 nM; Plasma concentration (Rattus norvegicus [9]): 57 ng/mL; Efficacy [10]: 59%; pKa [11]: 8.5
CC(CC1(F)CCN(CCCc2c[nH]c3ccc(-n4cnnc4)cc23)CC1)c1ccccc1 (configuration not stated) | 47 | 28 | 0.6 | EC50 [8]: 510 nM; Efficacy [13]: 86%; EC50 [12]: 2.6 nM; Efficacy [10]: 85%
FC(F)(Cc1c[nH]c2ccc(-n3cnnc3)cc12)CN1CCC(CCc2ccccc2)CC1 | 104 | 5800 | 56 | 
FC(F)(Cc1c[nH]c2ccc(-n3cnnc3)cc12)CN1CCC(COc2ccccc2)CC1 | 26 | 7200 | 280 | 
Fc1cccc(CCN2CCN(CC(F)Cc3c[nH]c4ccc(-n5cnnc5)cc34)CC2)c1 (stereo in doubt; 25) [listing 1 of 2 here] |  | 1200 | 3.5 | EC50 [8]: 810 nM; EC50 [12]: 3.8 nM
CC(CN1CCN(CC(F)(F)Cc2c[nH]c3ccc(-n4cnnc4)cc23)CC1)c1ccccc1 (configuration not stated) | 290 | 1800 | 6.2 | EC50 [8]: 5100 nM; Efficacy [13]: 123%; EC50 [12]: 16 nM; Efficacy [10]: 53%
CC(CN1CCN(CC(F)Cc2c[nH]c3ccc(-n4cnnc4)cc23)CC1)c1cccc(F)c1 (configuration not stated) | 311 | 280 | 0.9 | EC50 [8]: 1500 nM; Efficacy [13]: 112%; EC50 [12]: 1.9 nM; Efficacy [10]: 87%
CN(Cc1ccccc1)C1CCN(CCCc2c[nH]c3ccc(-n4cnnc4)cc23)CC1 | 67 | 140 | 2.1 | Plasma concentration (Rattus norvegicus [4]): 5 ng/mL; Plasma concentration (Rattus norvegicus [5]): < 1 ng/mL; Plasma concentration (Rattus norvegicus [6]): 66 ng/mL; pKa [7]: 9.3; EC50 [8]: 1400 nM; Plasma concentration (Rattus norvegicus [9]): 4 ng/mL; EC50 [12]: 1.5 nM; Efficacy [10]: 77%
FC1(Cc2ccccc2C(F)(F)F)CCN(CCCc2c[nH]c3ccc(-n4cnnc4)cc23)CC1 | 47 | 14 | 0.3 | EC50 [8]: 290 nM; Efficacy [13]: 61%; EC50 [12]: 0.2 nM; Efficacy [10]: 91%
CN(Cc1ccccc1)C1CCN(CC(F)(F)Cc2c[nH]c3ccc(-n4cnnc4)cc23)CC1 | 60 | 2100 | 35 | 
Fc1cccc(CCN2CCN(C[C@@H](F)Cc3c[nH]c4ccc(-n5cnnc5)cc34)CC2)c1 | 117 | 680 | 5.8 | 
OC(Cc1c[nH]c2ccc(-n3cnnc3)cc12)CN1CCN(Cc2ccccc2)CC1 (configuration not stated) | 200 | 360 | 1.8 | 
CN(Cc1ccccc1C(F)(F)F)[C@H]1CCN(CCCc2c[nH]c3ccc(-n4cnnc4)cc23)C[C@H]1F | 24 | 220 | 9.3 | pKa [11]: 7.7
CC(CN1CCN(CC(F)(F)Cc2c[nH]c3ccc(-n4cnnc4)cc23)CC1)c1ccc(F)cc1 (configuration not stated) | 556 | 1000 | 1.8 | 
Fc1cccc(CCC2(F)CCN(CCCc3c[nH]c4ccc(-n5cnnc5)cc34)CC2)c1 | 31 | 22 | 0.7 | EC50 [8]: 440 nM; EC50 [12]: 5 nM; Efficacy [10]: 88%
Fc1ccc(CCN2CCN(CC(F)Cc3c[nH]c4ccc(-n5cnnc5)cc34)CC2)cc1 (configuration not stated) | 98 | 540 | 5.5 | 
CN(Cc1ccccc1)[C@H]1CCN(CCCc2c[nH]c3ccc(-n4cnnc4)cc23)C[C@H]1F | 18 | 220 | 12 | Plasma concentration (Rattus norvegicus [4]): 3 ng/mL; Plasma concentration (Rattus norvegicus [5]): 2 ng/mL; Plasma concentration (Rattus norvegicus [6]): 136 ng/mL; Plasma concentration (Rattus norvegicus [9]): 216 ng/mL; pKa [11]: 8
F[C@H]1CN(CCCc2c[nH]c3ccc(-n4cnnc4)cc23)CC[C@@H]1NCc1ccccc1C(F)(F)F | 34 | 170 | 5 | 
Fc1cccc(CCN2CCN(CC(F)Cc3c[nH]c4ccc(-n5cnnc5)cc34)CC2)c1 (stereo in doubt; 25) [listing 2 of 2 here] | 343 |  |  | Efficacy [10]: 25%

Source: ChEMBL document CHEMBL1132237, “Fluorination of 3-(3-(piperidin-1-yl)propyl)indoles and 3-(3-(piperazin-1-yl)propyl)indoles gives selective human 5-HT1D receptor ligands with improved pharmacokinetic profiles” (J Med Chem, 1999)
